Only some compounds are listed: those with a hit (about 2.9% of all), similar ones and a draw of the others.
FAS-TE inh = inhibitors of human fatty acid synthase thioesterase domain | P49327 | actives 0.67% (n = 360,000) | recombinant FAS-TE, OMFH fluorogenic substrate, fluorescence endpoint | inhibition, % at 15 µM | AID 602261;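 active = compounds whose normalised, plate-corrected inhibition of enzyme fluorescence in the single-dose primary screen is 50% or more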;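 note: 0% = DMSO with enzyme and 100% = substrate without enzyme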
ADAM17 inh = inhibits human ADAM17; AID 720648; P78536; inhibition, % at 6.95 µM; actives 0.83% (n = 370,000); recombinant ADAM17, EDANS/DABCYL FRET peptide cleavage;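 active = inhibition above the mean of compounds lying between control limits plus 3 SD, set per campaign, cut at about 8.5% in these data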;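 note: 0% = DMSO-only wells as the low control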
CendR NRP1 mod = NRP-1/CendR interaction modulation. O14786. actives 0.85% (n = 360,000). inhibition, % at 25 µM. FAM-RPARPAR peptide binding to NRP-1, fluorescence polarization;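 active = inhibition or corrected inhibition above about 18%, plus a signal ratio from 0.5 to 1.5, limit read from the data, passing the limit was not always enough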
CaV13 ICDI inh = Primary screen for inhibitors of IQ motif and Ca2+-dependent inactivation inhibitor domain binding in CACNA1D, Förster resonance energy transfer in living cells, …; HEK cells, CFP/YFP FRET ICDI-IQ, plate reader, 10 min; percent FRET-ratio fall versus neutral wells; inhibition, % at 12.3 µM; actives 0.098% (n = 340,000);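 active = mean replicate inhibition of at least 30% and at least 1% of replicates passing that level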;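 note: 0% = median of the neutral control wells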
ADAM10 inh = inhibitors of human ADAM10; AID 720582; inhibition, % at 7 µM; actives 0.62% (n = 370,000); recombinant ADAM10, EDANS/DABCYL FRET peptide cleavage, 3 h;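 active = inhibition above a per-campaign cutoff equal to the mean of compounds falling between control-based bounds plus 3 SD, cut at about 20% in these data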;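 note: 0% = DMSO wells while the 100% control is not disclosed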
Target sequence (O14672 214-748 limits assumed): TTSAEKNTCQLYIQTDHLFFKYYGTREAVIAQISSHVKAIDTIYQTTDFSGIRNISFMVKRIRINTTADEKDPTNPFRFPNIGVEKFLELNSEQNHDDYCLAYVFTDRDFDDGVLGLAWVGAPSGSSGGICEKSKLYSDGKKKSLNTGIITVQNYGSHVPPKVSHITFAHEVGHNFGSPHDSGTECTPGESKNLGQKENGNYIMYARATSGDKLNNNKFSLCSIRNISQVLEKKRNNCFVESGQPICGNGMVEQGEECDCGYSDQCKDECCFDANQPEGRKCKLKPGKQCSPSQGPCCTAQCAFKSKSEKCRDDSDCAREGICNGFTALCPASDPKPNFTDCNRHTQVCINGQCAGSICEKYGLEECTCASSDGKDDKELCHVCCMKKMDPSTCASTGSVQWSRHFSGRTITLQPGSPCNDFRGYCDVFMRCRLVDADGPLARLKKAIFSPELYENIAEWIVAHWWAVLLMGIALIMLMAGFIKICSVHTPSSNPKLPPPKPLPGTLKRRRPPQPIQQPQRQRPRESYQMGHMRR
Arrestin-AP2 inh = human beta-arrestin and AP2 interaction inhibition. actives 0.31% (n = 340,000). AID 504490. FITC-arrestin peptide / GST-AP2 beads, flow cytometry; AP2 beta2 appendage carries R879A mutation. inhibition, % at 10 µM;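 active = inhibition above a set limit, near 3 SD of compounds lacking own fluorescence, cut at about 54% in these data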;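 note: plate controls were DMSO wells for no effect and 5 µM unlabelled arrestin peptide for full effect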
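System: GST-AP2 R879A glutathione beads. Medium: PBS with 0.05% Tween 20 and 0.1% BSA. Also added: FITC-arrestin peptide, 50 nM. Incubation: 12 min plus 1 h, RT. Measured by: high-throughput flow cytometry of beads, ex 488, em 535 nm. Evaluation: percent drop in bead-associated FITC signal.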
FAS-TE conf = FAS thioesterase (human) inhibition, confirmation. shares compounds with FAS-TE inh. recombinant FAS-TE, OMFH fluorogenic substrate, fluorescence. inhibition, % at 15 µM. actives 45% (n = 2,300). AID 624325;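 active = compounds inhibiting the enzyme by at least 50% at 15 µM in any one of the replicates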;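 note: 0% = enzyme with DMSO only and 100% = wells lacking enzyme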
* hit, by the source's call; x = no result shown.

SMILES	FAS-TE inh	ADAM17 inh	CendR NRP1 mod	CaV13 ICDI inh	ADAM10 inh	Arrestin-AP2 inh	FAS-TE conf
O=C(NC1(C(F)(F)F)NC(=O)N(Cc2cccnc2)C1=O)c1ccccc1 (centres undefined)	-8	1	-8	-3	10	0	x
CC(C(=O)N1CCc2ccccc21)N1CCN(S(=O)(=O)c2ccc3c(c2)OCCCO3)CC1 (centres undefined)	42	-3	21	-6	-7	4	x
COC(=O)[C@]12C[C@H](CC(=O)NCCC(C)C)C(=O)N(CCC3=CCCCC3)C1=C[C@H](C(C)(C)C)O[C@@H]2C	x	8	x	-9	8	x	x
Nc1nc2c(ncn2[C@@H]2O[C@H](C(=O)N[C@H](Cc3ccccc3)C(=O)O)[C@@H](O)[C@H]2O)c(=O)[nH]1	x	-3	x	-9	-10	x	x
CCOC1=C2[C@@H](CN(S(=O)(=O)c3ccccc3C)[C@H]2c2ccc(Cl)cc2)[C@H]2C(=O)N(c3ccccc3)C(=O)[C@H]2C1	83*	4	22*	-6	18	x	16
COc1cc2c(-c3ccc4cc[nH]c4c3)c(-c3ccc(C#N)cc3)oc(=O)c2cc1OC	67*	-49	7	-13	-174	-8	11
O=C(COC(=O)c1cc([N+](=O)[O-])ccc1N1CCOCC1)Nc1ccc(Cl)cn1	71*	1	16	x	-8	-9	59*
O=C(/C=C/c1cccs1)N1CCC2(CC1)Oc1ccc(Cl)cc1C(=O)C21CC(c2ccc(Cl)cc2)=NO1 (centres undefined)	50*	3	15	-7	10	1	12
CC(=O)C(N=Nc1ccccc1)(Sc1nnc(-c2ccccc2)n1-c1ccccc1)C(=O)Nc1ccccc1 (centres undefined)	79*	4	6	-7	15	7	17
COc1ccc(N=C(N)NC(=O)OCc2ccccc2)cc1	x	-1	x	x	-6	x	x
Cc1ccc(S(=O)(=O)N(C)C[C@H]2OCCCC[C@H](C)Oc3ccc(NC(=O)Nc4cccc5ccccc45)cc3C(=O)N([C@@H](C)CO)C[C@H]2C)cc1	82*	-25	-4	-7	-96	x	6
Cc1cccn2c(=O)nc(SCC(=O)Nc3ccc4c(c3)OCO4)nc12	0	0	4	-7	-4	1	x
O=C1CCC[C@@H]2C[C@@]3(C[C@@H]4CCN1[C@H]24)Nc1cc(Cl)c(Cl)cc1NC3=NCc1ccccc1	52*	-3	2	-10	3	8	36
C#Cc1ccc(NC(=O)C2(C)CCN2C(=O)c2ccccc2CCc2ccccc2)cc1 (centres undefined)	27	1	-3	-5	2	x	x
Cc1nn(-c2ccccn2)c2c1C(c1ccccc1Cl)C1=C(N2)c2ccccc2C1=O (centres undefined)	53*	5	-12	-16	2	6	3
CC(=O)Nc1ccc(S(=O)(=O)Nc2ccc3c(c2)OCCO3)cc1Cl	4	0	8	-20	5	12	x
COC(=O)[C@]12C[C@H](CC(=O)NCCc3ccccc3OC)C(=O)N(Cc3ccccc3)C1=C[C@H](C1CCCC1)O[C@@H]2C	x	4	x	-9	11	x	x
CCOC(=O)CC[C@H]1CC[C@]2(CCCN(S(=O)(=O)c3ccccc3)C2)O1	x	-2	x	x	-7	x	x
FC(F)(F)c1cc(C(F)(F)F)c2ccc(N3CCOCC3)nc2n1	-2	-5	1	-3	-6	2	x
O=S(=O)(c1ccccc1)c1nnn2c1nc(NC1CCN(Cc3ccccc3)CC1)c1ccccc12	82*	-11	-4	-15	-25	-14	79*
CC[C@H](CCCCCC#N)CCC(=O)N(c1ccccc1)c1ccccc1	x	4	x	x	5	x	x
O=C(CSc1ncnc2c1cnn2-c1ccccc1)NC1CCCC1	61*	-3	-10	-6	-4	30	55*
COc1ccccc1CNC(=O)CN(C)CC(=O)Nc1ccccc1Br	-3	0	1	-9	-18	-2	x

Compound activity deposited in PubChem BioAssay by several laboratories.
